# Sampled rows, rich in hits. Any-hit rate of the full collection: about 4.7%.
# MrgX1 agonist: agonists of human MrgX1 receptor. Q96LB2. actives 0.44% (n = 310,000). MrgX1-HEK293 cells, Fluo-4 calcium fluorescence, agonist mode; stronger effect = higher value. B-score at 10 µM;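 active = calcium response B-score plate-corrected fluorescence ratio at least 3 library SD, with starting fluorescence B-score inside 5 SD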
#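 Material: MrgX1-expressing HEK293 cells / Dosing: compound as first of three additions / Incubation: overnight seeding, then 1 h dark dye loading / Signal: Fluo-4 NW calcium fluorescence / Evaluation: B-scored fluorescence response ratio / Benchmarks: positive and negative control wells on each plate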
# MrgX1 antag: blocks BAM8-22 activation of human MrgX1 receptor; MRGX1-HEK293 calcium flux, Fluo-4, BAM8-22 antagonism; stronger effect = lower value; B-score at 10 µM; AID 588676; actives 1.3% (n = 310,000); Q96LB2;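 active = calcium-response B-score plate-corrected more than 3 library SD below zero, starting fluorescence within 5 deviations, no agonist response on first addition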;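 also: peak minus trough fluorescence over baseline after final BAM8-22 challenge near maximal dose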
# RGS4 pot: potentiators or activators of RGS4; AID 463111; B-score at 10 µM; HEK293 M3R/inducible RGS4, carbachol calcium flux Fluo4; stronger effect = lower value; actives 0.92% (n = 310,000);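 active = B-score of the integrated calcium signal more than 4 SD below the library mean, with starting fluorescence not abnormally high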;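 also: negative B-score means reduced calcium response which marks RGS4 activation or potentiation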
#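 Material: M3R-expressing HEK293 line, RGS4 induced by doxycycline | Schedule: Overnight RGS4 induction, 30 min dye load 37 °C, 20 min compound RT | Measured by: Fluo4 fluorescence kinetic imaging of calcium | Read-out: Integrated calcium ratio converted to B score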
# MrgX1 PAM: human MrgX1 positive allosteric modulation, primary screen; B-score at 10 µM; AID 588675; actives 0.63% (n = 310,000); Q96LB2; MrgX1-HEK293, Fluo-4 calcium flux, FDSS; stronger effect = higher value;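 active = plate-corrected calcium response at least 3 library SD above typical, normal starting fluorescence, not activating the receptor alone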;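 also: compound read alongside a low EC10 to EC30 dose of BAM8-22 agonist; peak minus trough fluorescence over baseline measured at the second addition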
# Cl transport mod: modulators of human KCC2 chloride dependent transport; actives 2.2% (n = 190,000); Q9H2X9; KCC2 cells, thallium flux FluoZin-2 fluorescence; B-score of Tl+ flux slope (higher = more flux/activation; lower = inhibition) at 10 µM;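 active = thallium flux slope and its plate-corrected score both differing from the plate sample mean at a set confidence after two filtering rounds, in either direction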;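 also: slope of fluorescence scaled to starting intensity during 10 to 20 s after thallium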
# Target sequence (Q9H2X9 whole entry, looked up): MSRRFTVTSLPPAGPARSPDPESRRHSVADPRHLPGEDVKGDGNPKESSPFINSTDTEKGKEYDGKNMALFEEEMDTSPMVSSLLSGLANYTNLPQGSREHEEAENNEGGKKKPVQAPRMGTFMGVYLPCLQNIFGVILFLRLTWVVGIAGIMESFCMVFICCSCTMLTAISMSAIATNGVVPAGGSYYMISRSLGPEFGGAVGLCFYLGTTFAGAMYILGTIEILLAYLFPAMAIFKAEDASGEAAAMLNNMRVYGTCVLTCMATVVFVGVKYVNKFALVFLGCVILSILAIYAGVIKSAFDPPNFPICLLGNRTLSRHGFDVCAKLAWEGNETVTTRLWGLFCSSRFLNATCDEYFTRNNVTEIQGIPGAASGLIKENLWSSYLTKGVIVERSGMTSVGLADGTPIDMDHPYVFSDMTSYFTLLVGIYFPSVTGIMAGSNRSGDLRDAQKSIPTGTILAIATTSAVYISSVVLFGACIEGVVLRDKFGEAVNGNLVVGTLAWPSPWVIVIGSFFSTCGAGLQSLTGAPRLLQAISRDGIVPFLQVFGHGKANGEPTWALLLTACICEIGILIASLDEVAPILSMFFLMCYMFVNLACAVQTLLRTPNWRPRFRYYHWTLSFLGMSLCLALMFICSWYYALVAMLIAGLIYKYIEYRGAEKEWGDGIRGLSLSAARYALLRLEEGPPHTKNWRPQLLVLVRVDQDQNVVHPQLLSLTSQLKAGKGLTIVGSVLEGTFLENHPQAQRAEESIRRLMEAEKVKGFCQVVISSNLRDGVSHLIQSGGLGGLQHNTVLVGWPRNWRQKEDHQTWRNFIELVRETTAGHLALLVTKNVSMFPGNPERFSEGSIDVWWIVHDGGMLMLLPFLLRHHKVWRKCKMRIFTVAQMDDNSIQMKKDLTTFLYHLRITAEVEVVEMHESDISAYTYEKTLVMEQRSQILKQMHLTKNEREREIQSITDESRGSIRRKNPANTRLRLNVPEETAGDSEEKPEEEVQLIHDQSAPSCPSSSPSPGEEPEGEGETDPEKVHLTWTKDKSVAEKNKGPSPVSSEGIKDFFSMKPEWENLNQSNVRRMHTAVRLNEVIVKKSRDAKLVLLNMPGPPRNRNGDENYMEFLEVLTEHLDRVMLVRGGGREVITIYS
# RGS4 inh: human RGS4 inhibition | P49798 | HEK293 M3R/RGS4 inducible, Fluo-4 calcium flux; stronger effect = higher value; triggered by carbachol at its EC20 | B-score at 10 µM | actives 0.45% (n = 310,000);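 active = B-score, a plate-corrected calcium signal, over three deviations above library mean, with baseline fluorescence within five deviations of library mean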;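 also: RGS4 expression induced by doxycycline in cells with stable M3 receptor; B-score is computed from the integrated fluorescence ratio over baseline after carbachol; higher B-score means a larger calcium signal and so more RGS4 inhibition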
# RGS4 block valid: RGS4 inhibitor validation; shares compounds with RGS4 inh; HEK293 M3R/RGS4, carbachol calcium Fluo-4 fluorescence; carbachol added at its EC20; 0 = buffer wells, 100 = carbachol control; calcium response, % at 10 µM; actives 65% (n = 1,700); AID 492999;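 active = duplicate-averaged calcium response above the buffer-only control mean plus 5 SD of those controls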;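 also: integrated fluorescence ratio F max minus min over baseline F0; higher response in RGS4-induced cells means RGS4 inhibition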
# M3R Ca ctr: non-induced cell nonspecific activity of RGS4 inhibitors; HEK293 M3R non-induced, carbachol calcium Fluo-4; submaximal (EC20) carbachol stimulus; buffer wells 0%, carbachol control wells 100%; shares compounds with RGS4 inh; actives 20% (n = 1,900); activity (percent), % at 10 µM; call rule not given here;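 also: RGS4 induction absent so cells express M3R without RGS4; higher means more calcium signal and flags a non-specific hit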
# M3R basal Ca ctr: second RGS4 inhibitor counter-screen in uninduced cells lacking carbachol. HEK293 M3R/RGS4 non-induced, Fluo-4 calcium, no carbachol; normalised: buffer wells 0%, carbachol wells 100%. AID 493001. actives 22% (n = 1,900). calcium response (agonist-mode artifact), % at 10 µM. shares compounds with RGS4 inh;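 active = duplicate-averaged calcium rise in uninduced cells above buffer wells' mean plus 5 SD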
# An asterisk follows results filed as active; i = inactive; x = no result shown.
SMILES,MrgX1 agonist,MrgX1 antag,RGS4 pot,MrgX1 PAM,Cl transport mod,RGS4 inh,RGS4 block valid,M3R Ca ctr,M3R basal Ca ctr
COc1ccc(Cl)cc1NC(=O)C(C)OC(=O)c1ccc(NS(=O)(=O)c2ccc3[nH]c(=O)[nH]c3c2)cc1 (centres undefined),i,i,i,i,-1.1,11*,46%*,i,i
Cc1noc(C)c1S(=O)(=O)N1CCN(S(=O)(=O)c2ccccc2C#N)CC1,i,i,i,i,x,i,x,x,x
N#C/C(=C(/O)C(Cl)c1ccccc1)c1nc2ccccc2s1 (centres undefined),i,i,i,i,-1.3,5.1*,6.5%*,i,i
O=C(CN1C(=O)c2ccccc2S1(=O)=O)Nc1ccc(S(=O)(=O)Nc2ncccn2)cc1,x,x,i,x,x,i,x,x,x
CCOC(=O)C(CC)(CCC(=O)O)c1csc(N)n1 (centres undefined),i,i,i,i,x,i,x,x,x
CN1CCC(OC(=O)c2cc3cc(Br)ccc3oc2=O)CC1,i,i,i,i,x,i,x,x,x
COc1ccc(-c2cn(CCc3c[nH]c4ccccc34)nn2)cc1,i,i,i,i,x,i,x,x,x
O=C1/C(=C/c2ccncc2)CCC/C1=C\c1ccncc1,x,x,i,x,-1.2,24*,107%*,i,i
Cc1ccccc1OCCC(=O)OCC(=O)NC1CCS(=O)(=O)C1 (centres undefined),i,i,i,i,x,i,x,x,x
CCCn1c(C(C)Nc2nc(-c3cccc(Br)c3)cs2)nc2ccccc21 (centres undefined),i,i,i,i,x,i,x,i,i
Cc1ccc2nc(Cl)c(/C=C/C(=O)c3ccco3)cc2c1,i,i,i,i,i,i,i,50%*,i
OCc1ccc(-c2nn(Cc3ccccc3)c3ccccc23)o1,i,i,i,i,x,5.1*,6.0%*,i,i
O=Cc1ccc(-c2ccc(F)cc2)o1,i,i,i,i,0.1,i,x,x,x
O=C(/C(=N\Nc1ccc([N+](=O)[O-])cc1)Sc1nnnn1-c1ccccc1)c1ccccc1,i,i,i,i,-0.062,i,x,x,x
COc1ccc(OC2CCN(C(=O)Nc3ccc(C)cc3)CC2)cc1,i,i,i,i,x,i,x,x,x
Cc1cc(NC(=O)C2CC(=O)N(c3ccccc3Cl)C2)no1 (centres undefined),i,i,i,i,x,i,x,x,x
COc1nc(N)nc(NC(=O)c2cccs2)c1N=O,i,i,i,i,x,8.1*,16%*,i,i
C[C@]12C(=O)N(c3ccc(Br)cc3)C(=O)N1[C@@H]1c3ccccc3OC[C@@H]1[C@H]2c1ccccc1,i,i,i,i,x,i,x,x,x
Cc1ccc(NC2CCCN(C(=O)c3ccnc(Cl)c3)C2)cc1C (centres undefined),i,i,i,i,x,i,x,x,x
COc1ccc(C(C[N+](=O)[O-])c2c(-c3ccccc3)cc3ccccn23)cc1OC (centres undefined),55*,i,i,i,-0.49,13*,12%*,i,i
CCCn1c(/N=C/c2c[nH]c3ccccc23)nc2ccccc21,i,i,i,i,0.91,5.1*,8.0%*,i,i
NC1=NC[C@H](CC2CCCCC2)N1CCc1cc(C(F)(F)F)cc(C(F)(F)F)c1,i,i,i,i,-0.025,i,x,x,x
CC1CCCCN1CCCNC(=O)c1ccc(NC(=O)C2=CSCCO2)cc1 (centres undefined),i,i,i,i,x,i,x,x,x
COc1ccccc1CC(NC(C)=O)C(=O)NC1CCN(S(=O)(=O)c2ccccc2)CC1 (centres undefined),x,x,i,x,x,5.7*,i,i,i
CCOC(=O)/C(C#N)=C/c1cccc([N+](=O)[O-])c1,i,i,i,i,0.26,i,x,x,x
SMILES,MrgX1 agonist,MrgX1 antag,RGS4 pot,MrgX1 PAM,Cl transport mod,RGS4 inh,RGS4 block valid,M3R Ca ctr,M3R basal Ca ctr
Oc1ccc(C2C=C(c3ccc(F)cc3)Nc3ncnn32)cc1 (centres undefined),x,x,i,x,0.055,i,x,x,x
COC(=O)c1cc(=O)n(-c2ccc(F)cc2)c(=Nc2ccc(F)cc2)s1,i,i,i,i,-0.93,13*,30%*,54%*,i
CCOC(=O)C1CCN(Cc2nc3ccccc3c(=O)n2-c2ccc(F)cc2)CC1,i,i,i,i,x,5.4*,i,i,i
O=C(CSCc1c(F)cccc1Cl)NCc1ccco1,i,i,i,i,-0.9,i,x,x,x
CSc1nsc(SCC(=O)Nc2ccccc2C(=O)O)n1,i,i,i,i,x,i,x,x,x
COC(=O)CSc1[nH]c2ccccc2c1[N+](=O)[O-],i,i,i,i,-0.00037,16*,44%*,i,i
O=C(NCC1CCCCC1)c1cccc(-c2ccc(O)cc2)c1,i,i,i,i,x,i,x,x,x
CCOCCCN(C(=O)Cn1nnc(-c2ccc(C)o2)n1)C(C(=O)NC1CCCC1)c1ccco1 (centres undefined),i,i,i,i,x,i,x,x,x
CCOC(=O)C1CCN(S(=O)(=O)c2ccc(OC)c(C(=O)N3CCCCC3)c2)CC1,i,i,i,i,x,i,x,x,x
Nc1nc(Nc2ccc(Cl)cc2)nc(NCc2ccco2)c1[N+](=O)[O-],i,i,i,i,-0.83,i,x,i,i
Cc1ccc(NC(=O)c2c(C)nc(Nc3nc4ccccc4o3)nc2C)cc1,i,i,i,i,-1.2,i,x,i,i

# Screens: PubChem BioAssay, several laboratories
